Assay results collected from several papers.
ABCB1: ATP-dependent translocase ABCB1 (ABCB1, Homo sapiens, UniProt P08183)
PTPN7: Tyrosine-protein phosphatase non-receptor type 7 (PTPN7, Homo sapiens, UniProt P35236)
YES1: Tyrosine-protein kinase Yes (YES1, Homo sapiens, UniProt P07947)
ALOX5: Polyunsaturated fatty acid 5-lipoxygenase (ALOX5, Homo sapiens, UniProt P09917)
PDE8A: High affinity cAMP-specific and IBMX-insensitive 3',5'-cyclic phosphodiesterase 8A (PDE8A, Homo sapiens, UniProt O60658)
BCKDK: Branched-chain alpha-ketoacid dehydrogenase kinase (BCKDK, Homo sapiens, UniProt O14874)
murD: UDP-N-acetylmuramoylalanine--D-glutamate ligase (murD, Escherichia coli K-12, UniProt P14900)
SLC47A2: Multidrug and toxin extrusion protein 2 (SLC47A2, Homo sapiens, UniProt Q86VL8)

CC(C)=CCC[C@@]1(C)C(CC[C@H]2[C@]3(C)CC[C@H](O)C(C)(C)O[C@H]3CC[C@@]2(C)O)=C(C)CC[C@H]1O — IC50 (ABCB1; transporter efflux, inhibitor, fluorescence; KB-V1; 10 min): 20 to 50 µM
CCCC[C@H](NC(=O)[C@H](C)c1c(C)[nH]c2ccc(O)cc12)c1ncc(-c2cc3ccccc3nc2OC)[nH]1 — IC50 (Mu-type opioid receptor (OPRM1, Homo sapiens, UniProt P35372); cell-free assay): 4.61 µM
Cc1ccc(C(=O)Nc2ccc(S(=O)(=O)O)c3cc(S(=O)(=O)O)cc(S(=O)(=O)O)c23)cc1NC(=O)c1cccc(NC(=O)Nc2cccc(C(=O)Nc3cc(C(=O)Nc4ccc(S(=O)(=O)O)c5cc(S(=O)(=O)O)cc(S(=O)(=O)O)c45)ccc3C)c2)c1 — IC50 (PTPN7; enzyme activity, inhibitor, fluorescence): 30 µM
Cc1cnc(-c2ccc(-c3ccc(NC(=O)Nc4c(F)cc(F)cc4F)cc3F)c3c2C(=O)NC3)[nH]1 — IC50 (YES1; enzyme activity, inhibitor): 0.0045 µM
C=C(C)[C@@H]1CCC(C)=C[C@H]1c1c(O)cc(CCC)cc1O — IC50 (ALOX5; enzyme activity, inhibitor): 4.9 µM
CSc1ccc(/C=C2/C(C)=C(CC(=O)O)c3cc(F)ccc32)cc1 — IC50 (PDE8A; enzyme activity, inhibitor): > 100 µM
CCCCCc1cc(O)c(C/C=C(\C)CCC=C(C)C)c(O)c1 — IC50 (ALOX5; enzyme activity, inhibitor): 0.7 µM
O=C1c2ccccc2-c2cccc3cccc1c23 — IC50 (PTPN7; enzyme activity, inhibitor, fluorescence): 35 µM
CCCCc1nc(Cl)c(CO)n1Cc1ccc(-c2ccccc2-c2nn[nH]n2)cc1 — IC50 (BCKDK; enzyme activity, inhibitor): 19.8 µM
N#Cc1ccc(COc2ccccc2C=NNS(=O)(=O)c2ccc3ccccc3c2)cc1 — IC50 (murD; enzyme activity, inhibitor, absorbance): 62 µM
CC[C@H](C)[C@H](NC(C)=O)C(=O)N[C@@H](CCC(=O)O)C(=O)N[C@H](C(=O)N[C@H](C=O)CC(=O)O)[C@@H](C)O — IC50 (Caspase-5 (CASP5, Homo sapiens, UniProt P51878); enzyme activity, inhibitor): 0.00644 µM
CCN(CC)CCNC(=O)c1c(C)[nH]c(/C=C2\C(=O)Nc3ccc(F)cc32)c1C — IC50 (ABCB1; transporter efflux, inhibitor; LLC-PK1; 1 h): 6.7 µM
O=C(NO)c1ccc(NC(=O)C2(c3ccc(F)cc3)CCCC2)c(F)c1 — IC50 (Histone deacetylase 1 (HDAC1, Homo sapiens, UniProt Q13547); enzyme activity, inhibitor): 0.204 µM
C=CC(=O)Nc1cc(Nc2nccc(Nc3cc(Cl)c(F)cc3C(C)(C)O)n2)c(OC)cc1N1CC[C@@H](N(C)C)C1 — IC50 (YES1; enzyme activity, inhibitor; with preincubation): 2.9 µM
C=C(C)[C@@H]1CCC(C)=C[C@H]1c1c(O)cc(CCCCC)cc1O — IC50 (ALOX5; enzyme activity, inhibitor): 4.3 µM
CCCc1nc2c(n1Cc1ccc(-c3ccccc3-c3nnn[nH]3)cc1)C(=O)CCCC2 — IC50 (BCKDK; enzyme activity, inhibitor): 0.68 µM
CNC(=O)c1cc2c(Oc3ccc(NC(=O)C4(C(=O)Nc5ccc(F)cc5)CC4)cc3)ccnc2cc1OC — IC50 (Ephrin type-A receptor 8 (EPHA8, Homo sapiens, UniProt P29322); enzyme activity, inhibitor, radiometric): 0.034 µM
CCCc1nc2c(C)cc(-c3nc4ccccc4n3C)cc2n1Cc1ccc(-c2ccccc2C(=O)O)cc1 — IC50 (BCKDK; enzyme activity, inhibitor): > 300 µM
CCn1ncc2c1-c1cnc(N)c(c1)O[C@H](C)c1cc(F)ccc1-c1nn(C)nc1C2 — IC50 (Ephrin type-A receptor 6 (EPHA6, Homo sapiens, UniProt Q9UF33); enzyme activity, inhibitor, radiometric): 0.116 µM
NC(=O)c1ccc[n+]([C@@H]2O[C@H](COP(=O)([O-])OP(=O)(O)OC[C@H]3O[C@@H](n4cnc5c(N)ncnc54)[C@H](O)[C@@H]3O)[C@@H](O)[C@H]2O)c1 — IC50 (Protein mono-ADP-ribosyltransferase PARP10 (PARP10, Homo sapiens, UniProt Q53GL7); enzyme activity, inhibitor): 456 µM
O=c1c(O)c(-c2ccc(O)cc2)oc2cc(O)cc(O)c12 — IC50 (Histone deacetylase 8 (HDAC8, Homo sapiens, UniProt Q9BY41); enzyme activity, inhibitor): 7.8 µM
Cc1ccc(-c2cc(-c3ccc(-c4ccc(C(=O)O)cc4)[nH]3)nc3c(C(C)C)cccc23)cc1 — IC50 (Retinoic acid receptor beta (RARB, Homo sapiens, UniProt P10826); reporter gene, antagonist): > 3.3 µM
O=C(Nc1ccccc1C=NNS(=O)(=O)c1ccc2ccccc2c1)c1cc([N+](=O)[O-])cc([N+](=O)[O-])c1 — IC50 (murD; enzyme activity, inhibitor, absorbance): 49 µM
CN(C)CCC=C1c2ccccc2CCc2ccccc21 — IC50 (SLC47A2; transporter uptake, inhibitor, radiometric; HEK293; 5 min): > 500 µM
O=C(O)C(=O)CC(=O)c1cccc(N(Cc2ccccc2)Cc2ccccc2)c1 — IC50 (PTPN7; enzyme activity, inhibitor, absorbance; pH 7): 87 µM
CN1CCN(c2ccc(Nc3ncc4cc(C#N)c(=O)n(C5CCCC5)c4n3)cc2)CC1 — IC50 (Serine/threonine-protein kinase PLK2 (PLK2, Homo sapiens, UniProt Q9NYY3); enzyme activity, inhibitor): 2.17 µM
C[C@@H]1CCO[C@H]2Cn3cc(C(=O)NCc4ccc(F)cc4F)c(=O)c(O)c3C(=O)N12 — IC50 (SLC47A2; transporter uptake, inhibitor, radiometric; HEK293; 5 min, pH 8.5): 24.8 µM
CCOc1nc2cccc(C(=O)O)c2n1Cc1ccc(-c2ccccc2-c2nnn[nH]2)cc1 — IC50 (BCKDK; enzyme activity, inhibitor): 4.28 µM
O=[N+]([O-])c1ccc(S(=O)(=O)Oc2ccccc2C=NNS(=O)(=O)c2ccc3ccccc3c2)cc1 — IC50 (murD; enzyme activity, inhibitor, absorbance): 74 µM
CCCCCCCc1ccc(CCc2cccc(O)c2C(=O)O)cc1 — IC50 (Histone acetyltransferase KAT2B (KAT2B, Homo sapiens, UniProt Q92831); enzyme activity, inhibitor, radiometric): > 200 µM
CC/C=C\C/C=C\C/C=C\C/C=C\C/C=C\CCCC(=O)O — IC50 (DNA polymerase subunit gamma-1 (POLG, Homo sapiens, UniProt P54098); enzyme activity, inhibitor): 23.9 µM
CCCCC1=NC2(CCCC2)C(=O)N1Cc1ccc(-c2ccccc2-c2nnn[nH]2)cc1 — IC50 (BCKDK; enzyme activity, inhibitor): 32.9 µM
CCc1cc(/C(C)=N/OCc2ccc(C3CCCCC3)c(C(F)(F)F)c2)ccc1CN1CC(C(=O)O)C1 — IC50 (Cytochrome P450 2A6 (CYP2A6, Homo sapiens, UniProt P11509); enzyme activity, inhibitor; human, liver microsomes; 20 min): > 1.1 µM
COc1cc(/C=C2\SC(=O)NC2=O)cc(F)c1OCCNc1nc2c(cnn2C2CCCC2)c(=O)[nH]1 — IC50 (PDE8A; enzyme activity, inhibitor): 0.091 µM
CCCC[C@@H](C(=O)N[C@@H](CC(=O)O)C(=O)N(C)[C@@H](Cc1ccccc1)C(N)=O)N(C)C(=O)[C@H](Cc1c[nH]c2ccccc12)NC(=O)CNC(=O)[C@H](Cc1ccc(O)cc1)NC(=O)[C@H](C)NC(=O)[C@@H](CCC(=O)O)NC(=O)CN1CCN(CC(=O)O)CCN(CC(=O)O)CCN(CC(=O)O)CC1 — IC50 (Gastrin/cholecystokinin type B receptor (Rattus norvegicus, UniProt P30553); ligand displacement, radioligand): 0.00453 µM
